Measured values reported in ChEMBL document CHEMBL1914320, “C4-alkylthiols with activity against Moraxella catarrhalis and Mycobacterium tuberculosis” (Bioorg Med Chem, 2011).
The source made the active and inactive calls. The rule behind the calls is not given here.

Key:
Moraxella catarrhalis [1] = test: Antibacterial activity against beta-lactamase producing Moraxella catarrhalis isolate 1 at 10 ug/disc after overnight incubation by disc diffusion assay; format: functional
Outline: (§1)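 Isolates were held at −80 °C. Five colonies were suspended in Mueller-Hinton broth to a 0.5 McFarland density and swabbed onto MH agar. Discs carried 10 μg compound, applied in methanol and dried at room temperature. Plates were incubated overnight at 37 °C, and the zone of inhibition was measured in mm from the disc edge. Controls were methanol-only and penicillin discs. Run blinded, in triplicate.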

Moraxella catarrhalis [2] = test: Antibacterial activity against beta-lactamase producing Moraxella catarrhalis isolate 2 at 10 ug/disc after overnight incubation by disc diffusion assay; format: functional; conditions: read-out: IZ; outline: as §1
Moraxella catarrhalis [3] = test: Antibacterial activity against beta-lactamase producing Moraxella catarrhalis isolate 3 at 10 ug/disc after overnight incubation by disc diffusion assay; format: functional; outline: as §1
Moraxella catarrhalis [4] = test: Antibacterial activity against beta-lactamase producing Moraxella catarrhalis isolate 4 at 10 ug/disc after overnight incubation by disc diffusion assay; format: functional; outline: as §1
Moraxella catarrhalis [5] = test: Antibacterial activity against beta-lactamase producing Moraxella catarrhalis isolate 5 at 10 ug/disc after overnight incubation by disc diffusion assay; format: functional; conditions: read-out: IZ; outline: as §1
Escherichia coli [6] = test: Antibacterial activity against non-beta-lactamase producing Escherichia coli ATCC 25922 at 10 ug/disc after overnight incubation by disc diffusion assay; format: functional, organism-based; outline: as §1
Pseudomonas aeruginosa [7] = test: Antibacterial activity against non-beta-lactamase producing Pseudomonas aeruginosa ATCC 27853 at 10 ug/disc after overnight incubation by disc diffusion assay; format: functional, organism-based; outline: as §1
Staphylococcus aureus [8] = test: Antibacterial activity against non-beta-lactamase producing Staphylococcus aureus ATCC 25923 at 10 ug/disc after overnight incubation by disc diffusion assay; format: functional, organism-based; outline: as §1
Enterococcus faecalis [9] = test: Antibacterial activity against non-beta-lactamase producing Enterococcus faecalis ATCC 29212 at 10 ug/disc after overnight incubation by disc diffusion assay; format: functional, organism-based; outline: as §1
Escherichia coli [10] = test: Antibacterial activity against non-beta-lactamase producing Escherichia coli ATCC 25922 after 48 hrs by microdilution broth method; format: functional, organism-based
Outline: (§2)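 Broth microdilution followed CLSI guidelines. Compound was dissolved in 95% ethanol, diluted at least 10-fold into Mueller-Hinton broth, then serially two-fold diluted from 500 to 15.6 μg/mL. Actively growing culture was added at 5 × 10^5 cells/mL. Plates ran 48 h at 37 °C, scored for visible growth at 24 and 48 h. MIC was the lowest concentration without growth. For MBC, 10 μL from each clear well was plated on MH agar. Controls were ethanol and penicillin. Triplicate.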

Pseudomonas aeruginosa [11] = test: Antibacterial activity against non-beta-lactamase producing Pseudomonas aeruginosa ATCC 27853 after 48 hrs by microdilution broth method; format: functional, organism-based; outline: as §2
Staphylococcus aureus [12] = test: Antibacterial activity against non-beta-lactamase producing Staphylococcus aureus ATCC 25923 after 48 hrs by microdilution broth method; format: functional, organism-based; outline: as §2
Enterococcus faecalis [13] = test: Antibacterial activity against non-beta-lactamase producing Enterococcus faecalis ATCC 29212 after 48 hrs by microdilution broth method; format: functional, organism-based; outline: as §2
[14] = Chemical stability of the compound assessed as compound degradation after 48 hrs by NMR analysis; format: physicochemical; conditions: for degraded at 48 h: read-out: Drug metabolism

| SMILES | inhibition zone (IZ) (Moraxella catarrhalis [1]) | zone of inhibition at 10 µg/disc (Moraxella catarrhalis [2]) [mm] | inhibition zone (IZ) (Moraxella catarrhalis [3]) | inhibition zone (IZ) (Moraxella catarrhalis [4]) | zone of inhibition at 10 µg/disc (Moraxella catarrhalis [5]) [mm] | Activity (Escherichia coli [6]) | Activity (Pseudomonas aeruginosa [7]) | Activity (Staphylococcus aureus [8]) | Activity (Enterococcus faecalis [9]) | Activity (Escherichia coli [10]) | Activity (Pseudomonas aeruginosa [11]) | Activity (Staphylococcus aureus [12]) | Activity (Enterococcus faecalis [13]) | Percent compound degraded ([14]; 48 h) [%] | degraded at 48 h [14] [%] |
| --- | --- | --- | --- | --- | --- | --- | --- | --- | --- | --- | --- | --- | --- | --- | --- |
| CCOC(=O)C/N=C\C(S)(CC)CC | inactive | 2 | inactive | inactive | 11 | inactive | inactive | inactive | inactive | inactive | inactive | inactive | inactive | 10 | – |
| CCOC(=O)C/N=C\C(CC)(CC)SSC(/C=N/CC(=O)OCC)(CC)CC | – | – | – | – | – | inactive | inactive | inactive | inactive | inactive | inactive | inactive | inactive | – | 10 |
| CCOC(=O)C/N=C\C(CC)(CC)SSC(C=O)(CC)CC | – | – | – | – | – | inactive | inactive | inactive | inactive | inactive | inactive | inactive | inactive | – | 10 |
| CCC(C=O)(CC)SSC(/C=N\CC(=O)OC)(CC)CC | – | – | – | – | – | inactive | inactive | inactive | inactive | inactive | inactive | inactive | inactive | – | 10 |
